Results on 6 molecules are retold here after BindingDB's records for doi:10.1016/j.bmc.2008.04.041 (The University of Tokushima, 2008).

The target of assay [1] is Matrix metalloproteinase-9 (Bos taurus, UniProt P52176). In words: Inhibition of bovine arterial endothelial cell MMP9.
The target in assay [2] is 72 kDa type IV collagenase (Homo sapiens, UniProt P08253). In words: Inhibition of human bowes melanoma cell MMP2.
Assay [3] deals with Vascular endothelial growth factor receptor 1 (Homo sapiens, UniProt P17948). In words: Inhibition of Flt1 expressed in mouse NIH3T3 cells by autoradiography.
Sequence of Vascular endothelial growth factor receptor 1 (P17948 whole entry): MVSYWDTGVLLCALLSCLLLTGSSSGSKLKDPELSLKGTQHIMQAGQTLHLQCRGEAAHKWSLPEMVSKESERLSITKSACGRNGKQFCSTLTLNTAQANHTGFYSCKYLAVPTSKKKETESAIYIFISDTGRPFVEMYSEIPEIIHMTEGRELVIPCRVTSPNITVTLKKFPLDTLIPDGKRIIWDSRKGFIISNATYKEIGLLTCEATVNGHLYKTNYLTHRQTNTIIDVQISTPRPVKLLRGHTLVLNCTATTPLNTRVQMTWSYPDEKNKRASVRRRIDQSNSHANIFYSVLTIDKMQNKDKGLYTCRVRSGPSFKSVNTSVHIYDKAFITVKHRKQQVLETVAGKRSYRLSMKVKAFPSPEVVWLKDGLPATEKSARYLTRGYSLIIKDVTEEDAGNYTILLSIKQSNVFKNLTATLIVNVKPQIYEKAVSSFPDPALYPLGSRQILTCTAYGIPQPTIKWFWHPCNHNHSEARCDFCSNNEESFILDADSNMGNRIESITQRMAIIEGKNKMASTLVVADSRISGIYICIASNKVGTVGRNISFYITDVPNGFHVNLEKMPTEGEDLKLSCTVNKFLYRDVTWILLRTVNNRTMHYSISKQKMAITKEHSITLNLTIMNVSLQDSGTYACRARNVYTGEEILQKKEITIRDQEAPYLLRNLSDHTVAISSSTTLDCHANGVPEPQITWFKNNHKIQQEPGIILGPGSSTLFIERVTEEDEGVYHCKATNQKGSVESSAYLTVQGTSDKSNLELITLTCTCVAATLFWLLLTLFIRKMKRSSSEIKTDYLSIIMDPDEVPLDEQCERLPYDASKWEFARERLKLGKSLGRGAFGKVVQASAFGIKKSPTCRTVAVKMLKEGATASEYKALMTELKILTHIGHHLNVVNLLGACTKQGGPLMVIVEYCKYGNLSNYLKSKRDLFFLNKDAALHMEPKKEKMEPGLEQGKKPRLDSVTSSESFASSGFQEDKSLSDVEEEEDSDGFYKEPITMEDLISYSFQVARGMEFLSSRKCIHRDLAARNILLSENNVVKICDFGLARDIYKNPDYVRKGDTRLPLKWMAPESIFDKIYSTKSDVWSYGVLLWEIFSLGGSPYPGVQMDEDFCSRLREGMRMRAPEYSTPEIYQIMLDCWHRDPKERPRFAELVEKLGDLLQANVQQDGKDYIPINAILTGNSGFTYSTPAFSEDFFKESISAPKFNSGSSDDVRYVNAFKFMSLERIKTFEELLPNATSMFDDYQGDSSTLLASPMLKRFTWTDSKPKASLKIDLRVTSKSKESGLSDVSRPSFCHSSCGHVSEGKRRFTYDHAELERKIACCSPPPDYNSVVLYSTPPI
Assay [4] addresses Epidermal growth factor receptor (Homo sapiens, UniProt P00533). In words: Inhibition of human A431 cell EGFRK assessed as 32P phosphorylation by scintillation counter. The method, boiled down:
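Solubilized A431 cell lysate, debris removed, incubated with or without EGF for 30 min at 25 °C. Reaction started with [γ-³²P]ATP, 10 min at 0 °C. After stopping and washing, receptor phosphorylation measured as ³²P by scintillation counting.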

Sequence of Matrix metalloproteinase-9 (P52176 whole entry): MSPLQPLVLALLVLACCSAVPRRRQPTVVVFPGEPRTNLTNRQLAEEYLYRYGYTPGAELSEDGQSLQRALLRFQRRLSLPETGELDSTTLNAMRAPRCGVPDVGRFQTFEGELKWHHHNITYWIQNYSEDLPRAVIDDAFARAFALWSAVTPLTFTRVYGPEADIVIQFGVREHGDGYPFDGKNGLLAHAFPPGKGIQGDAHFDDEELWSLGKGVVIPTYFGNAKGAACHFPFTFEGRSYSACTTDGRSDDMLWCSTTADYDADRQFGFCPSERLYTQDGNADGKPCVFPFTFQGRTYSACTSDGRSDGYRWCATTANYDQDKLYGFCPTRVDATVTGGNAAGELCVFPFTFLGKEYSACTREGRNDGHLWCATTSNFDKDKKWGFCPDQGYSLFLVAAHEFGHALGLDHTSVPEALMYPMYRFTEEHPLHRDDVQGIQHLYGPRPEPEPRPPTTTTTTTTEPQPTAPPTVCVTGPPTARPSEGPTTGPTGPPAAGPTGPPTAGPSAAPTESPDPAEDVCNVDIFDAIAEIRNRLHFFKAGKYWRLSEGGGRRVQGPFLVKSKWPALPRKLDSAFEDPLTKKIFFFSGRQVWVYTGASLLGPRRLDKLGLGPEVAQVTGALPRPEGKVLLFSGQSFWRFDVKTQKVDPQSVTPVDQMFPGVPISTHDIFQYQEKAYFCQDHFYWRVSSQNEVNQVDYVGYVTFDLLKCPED
Sequence of 72 kDa type IV collagenase (P08253 whole entry): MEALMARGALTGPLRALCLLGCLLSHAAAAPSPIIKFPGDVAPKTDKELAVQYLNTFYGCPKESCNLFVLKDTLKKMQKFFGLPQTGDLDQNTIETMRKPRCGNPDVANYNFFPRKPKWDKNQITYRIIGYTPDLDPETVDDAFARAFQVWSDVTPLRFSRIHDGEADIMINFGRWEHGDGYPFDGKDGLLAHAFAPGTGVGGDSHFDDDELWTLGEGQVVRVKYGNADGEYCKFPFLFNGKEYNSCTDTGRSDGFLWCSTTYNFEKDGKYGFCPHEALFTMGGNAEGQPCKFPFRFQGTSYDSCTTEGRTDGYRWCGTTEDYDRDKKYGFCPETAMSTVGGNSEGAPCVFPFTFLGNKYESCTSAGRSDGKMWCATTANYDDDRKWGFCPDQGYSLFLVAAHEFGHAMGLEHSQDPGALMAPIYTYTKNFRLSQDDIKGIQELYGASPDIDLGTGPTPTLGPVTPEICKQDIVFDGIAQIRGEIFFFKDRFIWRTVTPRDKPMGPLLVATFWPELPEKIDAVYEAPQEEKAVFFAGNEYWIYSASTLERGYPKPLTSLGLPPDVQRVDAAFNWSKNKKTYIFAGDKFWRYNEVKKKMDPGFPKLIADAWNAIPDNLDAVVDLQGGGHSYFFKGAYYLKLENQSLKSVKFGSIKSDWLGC
Sequence of Epidermal growth factor receptor (P00533 whole entry): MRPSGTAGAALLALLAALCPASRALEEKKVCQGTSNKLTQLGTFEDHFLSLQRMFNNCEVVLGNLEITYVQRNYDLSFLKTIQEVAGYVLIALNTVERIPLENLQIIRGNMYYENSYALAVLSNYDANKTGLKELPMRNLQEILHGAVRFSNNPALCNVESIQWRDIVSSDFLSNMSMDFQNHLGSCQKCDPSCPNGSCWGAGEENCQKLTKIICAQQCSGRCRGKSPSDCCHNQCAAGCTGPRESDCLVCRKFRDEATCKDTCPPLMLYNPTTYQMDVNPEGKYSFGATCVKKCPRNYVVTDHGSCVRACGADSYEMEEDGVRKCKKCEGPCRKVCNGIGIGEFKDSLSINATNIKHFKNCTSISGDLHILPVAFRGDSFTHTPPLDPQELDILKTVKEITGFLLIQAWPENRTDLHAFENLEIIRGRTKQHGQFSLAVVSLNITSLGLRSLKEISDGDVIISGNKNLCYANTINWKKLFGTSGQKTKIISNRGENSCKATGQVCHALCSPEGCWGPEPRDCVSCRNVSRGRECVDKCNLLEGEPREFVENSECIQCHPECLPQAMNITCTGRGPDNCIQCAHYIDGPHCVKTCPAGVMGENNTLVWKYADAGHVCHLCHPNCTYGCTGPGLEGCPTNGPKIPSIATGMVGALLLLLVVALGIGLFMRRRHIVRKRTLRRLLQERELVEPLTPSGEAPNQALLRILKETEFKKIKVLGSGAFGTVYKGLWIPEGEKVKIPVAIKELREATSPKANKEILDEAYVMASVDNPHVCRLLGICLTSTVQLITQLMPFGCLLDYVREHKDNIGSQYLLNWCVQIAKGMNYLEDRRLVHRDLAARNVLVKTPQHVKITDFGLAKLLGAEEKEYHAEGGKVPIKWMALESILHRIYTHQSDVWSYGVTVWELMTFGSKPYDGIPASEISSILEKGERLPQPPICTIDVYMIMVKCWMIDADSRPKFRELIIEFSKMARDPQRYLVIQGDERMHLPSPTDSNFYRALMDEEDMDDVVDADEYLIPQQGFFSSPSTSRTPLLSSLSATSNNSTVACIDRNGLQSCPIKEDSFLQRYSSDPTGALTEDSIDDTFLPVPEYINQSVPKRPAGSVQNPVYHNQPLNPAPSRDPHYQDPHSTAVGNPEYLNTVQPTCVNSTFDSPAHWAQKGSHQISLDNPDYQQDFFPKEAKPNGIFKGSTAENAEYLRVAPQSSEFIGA

On to `COC[C@@H](Cn1ccnc1[N+](=O)[O-])OC(=O)c1ccc(NC=C2C(=O)C=CC2=O)cc1`, for which the IC50 – broadly, the concentration that gives 50% inhibition – turned out to be 53 µM in assay [1], 24 µM in assay [2] and 23.4 µM in assay [3].

Regarding `CC(C)(C)c1ccc(OC[C@@H](Cn2ccnc2[N+](=O)[O-])OC(=O)c2ccc(NC=C3C(=O)C=CC3=O)cc2)cc1` [TX-2036], the IC50 was 67 µM in assay [1], 18.4 µM in assay [3] and 1.8 µM in assay [4].

Consider `CC(C)(C)c1ccc(OC[C@H](Cn2ccnc2[N+](=O)[O-])OC(=O)c2ccc(NC=C3C(=O)C=CC3=O)cc2)cc1` [TX-2037], for which the IC50 was 103 µM in assay [1], 183 µM in assay [2], 184 µM in assay [3] and 18.4 µM in assay [4].

Turning to `COC[C@H](Cn1ccnc1[N+](=O)[O-])OC(=O)c1ccc(NC=C2C(=O)C=CC2=O)cc1` [TX-2044], the IC50 in assay [4] stood at 23 µM.

In the case of `COC[C@@H](Cn1ccnc1[N+](=O)[O-])OC(=O)c1ccc(NC(=O)C(F)(F)F)cc1` [TX-2045], the IC50 in assay [1] and in assay [2] was > 240 µM throughout.

Consider `COC[C@H](Cn1ccnc1[N+](=O)[O-])OC(=O)c1ccc(NC(=O)C(F)(F)F)cc1` [TX-2046], for which the IC50 in assay [1] and in assay [2] was > 240 µM each time.
